# Data as given in ChEMBL document CHEMBL1135796, “Inhibition of nNOS activity in rat brain by synthetic kynurenines: structure-activity dependence” (J Med Chem, 2002).
# What was measured:
# [1] = Compound tested for solubility measured in 3% ethanol:water or in 3% methanol:water; NS is not soluble; format: ADME; details: buffer
# [2] = target: Nitric oxide synthase 1 (Rattus norvegicus) (UniProt P29476); test: Neuronal subtype of Neuronal nitric oxide synthase (nNOS) activity tested on Rat Striatal neurones at the concentration of 10e-7 (M)
# Sequence of Nitric oxide synthase 1 (Rattus norvegicus) (P29476 whole entry): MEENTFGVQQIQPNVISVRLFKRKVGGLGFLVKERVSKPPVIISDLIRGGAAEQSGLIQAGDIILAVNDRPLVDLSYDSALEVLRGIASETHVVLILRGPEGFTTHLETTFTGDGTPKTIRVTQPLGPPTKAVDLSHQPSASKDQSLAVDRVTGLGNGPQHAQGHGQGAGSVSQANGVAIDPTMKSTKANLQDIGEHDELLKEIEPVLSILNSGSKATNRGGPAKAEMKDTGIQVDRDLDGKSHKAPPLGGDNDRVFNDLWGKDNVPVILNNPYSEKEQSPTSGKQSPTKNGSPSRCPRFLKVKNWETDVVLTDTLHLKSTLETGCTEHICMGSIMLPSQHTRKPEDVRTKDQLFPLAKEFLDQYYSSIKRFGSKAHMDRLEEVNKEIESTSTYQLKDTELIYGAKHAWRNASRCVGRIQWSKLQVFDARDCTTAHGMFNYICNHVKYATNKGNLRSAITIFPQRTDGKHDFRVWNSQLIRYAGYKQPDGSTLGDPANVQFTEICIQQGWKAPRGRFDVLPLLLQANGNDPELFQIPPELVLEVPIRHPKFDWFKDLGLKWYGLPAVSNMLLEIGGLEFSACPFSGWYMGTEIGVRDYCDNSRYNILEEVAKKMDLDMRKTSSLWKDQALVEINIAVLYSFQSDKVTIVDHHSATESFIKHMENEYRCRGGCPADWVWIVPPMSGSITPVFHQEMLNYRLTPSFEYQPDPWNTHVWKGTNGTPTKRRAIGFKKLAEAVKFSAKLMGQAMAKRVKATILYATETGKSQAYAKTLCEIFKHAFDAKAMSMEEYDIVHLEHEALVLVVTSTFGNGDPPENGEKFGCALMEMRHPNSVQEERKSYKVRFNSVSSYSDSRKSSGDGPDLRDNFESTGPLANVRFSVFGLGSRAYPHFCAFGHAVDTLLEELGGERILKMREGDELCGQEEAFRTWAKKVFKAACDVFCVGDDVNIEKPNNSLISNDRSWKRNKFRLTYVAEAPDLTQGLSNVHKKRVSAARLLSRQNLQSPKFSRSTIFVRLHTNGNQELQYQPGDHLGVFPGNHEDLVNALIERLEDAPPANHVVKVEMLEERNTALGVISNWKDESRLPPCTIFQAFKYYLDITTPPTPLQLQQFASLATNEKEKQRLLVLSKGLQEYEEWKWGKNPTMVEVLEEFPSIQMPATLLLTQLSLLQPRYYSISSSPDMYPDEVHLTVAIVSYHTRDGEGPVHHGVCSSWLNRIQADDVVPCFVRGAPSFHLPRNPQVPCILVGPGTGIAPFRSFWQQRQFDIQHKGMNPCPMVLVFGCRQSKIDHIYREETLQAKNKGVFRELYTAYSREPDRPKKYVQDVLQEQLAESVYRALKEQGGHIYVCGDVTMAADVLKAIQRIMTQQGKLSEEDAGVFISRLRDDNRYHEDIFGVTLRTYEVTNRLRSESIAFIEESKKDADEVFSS
# Outline: (§1)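 Rat striatal crude homogenate (supernatant after 1000g, 5 min) as nNOS source. L-[3H]-arginine to L-[3H]-citrulline conversion: 10 µM L-arginine plus 50 nM tracer, H4biopterin, FAD, 0.1 mM CaCl2, pH 7.6. Compounds added over 10 pM–1 mM. Started with NADPH (0.75 mM final), 30 min at 37 °C. Blank omits NADPH. Activity expressed as % of untreated samples. Three experiments in triplicate, four striata each.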
# [3] = target: Nitric oxide synthase 1 (Rattus norvegicus) (UniProt P29476); test: Neuronal subtype of Neuronal nitric oxide synthase (nNOS) activity tested on Rat Striatal neurones at the concentration of 10e-5 (M); outline: as §1
# [4] = target: Nitric oxide synthase 1 (Rattus norvegicus) (UniProt P29476); test: Neuronal subtype of Neuronal nitric oxide synthase (nNOS) activity tested on Rat Striatal neurones at the concentration of 10e-11 (M); outline: as §1
# [5] = target: Nitric oxide synthase 1 (Rattus norvegicus) (UniProt P29476); test: Neuronal subtype of Neuronal nitric oxide synthase (nNOS) activity tested on Rat Striatal neurones at the concentration of 10e-3 (M); outline: as §1
# [6] = target: Nitric oxide synthase 1 (Rattus norvegicus) (UniProt P29476); test: Neuronal subtype of Neuronal nitric oxide synthase (nNOS) activity tested on Rat Striatal neurones at the concentration of 0(M); outline: as §1
# [7] = target: Nitric oxide synthase 1 (Rattus norvegicus) (UniProt P29476); test: Neuronal subtype of Neuronal nitric oxide synthase (nNOS) activity tested on Rat Striatal neurones at the concentration of 10e-9 (M); outline: as §1
# [8] = target: Nitric oxide synthase 1 (Rattus norvegicus, UniProt P29476); test: 50% inhibitory concentration against Neuronal nitric oxide synthase (nNOS) activity; outline: as §1
# Sequence of Nitric oxide synthase 1 (P29476 whole entry): as above
Structure (SMILES),NS [1],nNOS activity [2] [%],nNOS activity [3] [%],nNOS activity [4] [%],nNOS activity [5] [%],nNOS activity [6] [%],nNOS activity [7] [%],also measured
CCOC(=O)C(CC(=O)c1cc(OC)ccc1N(C)C)(NC(C)=O)C(=O)OCC,Insoluble,–,–,–,–,–,–,–
CCCC(=O)NC(CC(=O)c1cccc(OC)c1)C(=O)O (stereo not given),–,101,99.7,99.9,105,100,101,–
CCCC(=O)NC(CC(=O)c1cc(OC)ccc1N)C(=O)O (stereo not given),–,77.3,67.4,85.8,55,100,82.1,IC50 [8]: > 1000 µM
CCOC(=O)C(CC(=O)c1cccc([N+](=O)[O-])c1)(NC(C)=O)C(=O)OCC,Insoluble,–,–,–,–,–,–,–
CCCC(=O)NC(CC(=O)c1cccc(OC)c1)(C(=O)OCC)C(=O)OCC,Insoluble,–,–,–,–,–,–,–
COc1ccc(N(C)C)c(C(=O)CC(NC(C)=O)C(=O)O)c1 (stereo not given),–,99.6,101,100,99,100,99.9,–
CCOC(=O)C(CC(=O)c1cccc(OC)c1)(NC(=O)C1CCCCC1)C(=O)OCC,Insoluble,–,–,–,–,–,–,–
CCCC(=O)NC(CCC(=O)c1ccccc1)(C(=O)OCC)C(=O)OCC,Insoluble,–,–,–,–,–,–,–
C/C=C/C(=O)NC(CC(=O)c1cccc(OC)c1)(C(=O)OCC)C(=O)OCC,Insoluble,–,–,–,–,–,–,–
CCOC(=O)C(CC(=O)c1cccc(OC)c1)(NC(=O)C1CC1)C(=O)OCC,Insoluble,–,–,–,–,–,–,–
CCOC(=O)C(CC(=O)c1cccc(OC)c1)(NC(=O)c1ccccc1)C(=O)OCC,Insoluble,–,–,–,–,–,–,–
COc1ccc(NCc2ccccc2)c(C(=O)CC(NC(C)=O)C(=O)O)c1 (stereo not given),–,100,98.2,101,100,100,101,–
COc1cccc(C(=O)CC(NC(C)=O)C(=O)O)c1 (stereo not given),–,87.2,103,92.7,95.7,100,100,–
CCOC(=O)C(CC(=O)c1cc(OC)ccc1NCc1ccccc1)(NC(C)=O)C(=O)OCC,Insoluble,–,–,–,–,–,–,–
CCOC(=O)C(CC(=O)c1cccc([N+](=O)[O-])c1)(NC(=O)CC)C(=O)OCC,Insoluble,–,–,–,–,–,–,–
CCCC(=O)NC(C(=O)OCC)(C(=O)OCC)C(C)C(=O)c1ccccc1 (stereo not given),Insoluble,–,–,–,–,–,–,–
CCCC(=O)NC(CC(=O)c1cc(OC)ccc1N)(C(=O)OCC)C(=O)OCC,Insoluble,–,–,–,–,–,–,–
COc1ccc(N)c(C(=O)CC(NC(C)=O)C(=O)O)c1 (stereo not given) [KYNURENIN],–,65.8,64,78.6,31.5,100,73.4,IC50 [8]: 41 µM
